ABCB6 inh MLPCN = blocks the human ABCB6 transporter. Q9NP58. K562-ABCB6 porphyrin accumulation, flow cytometry, 1 h; hits give low values. fluorescence ratio to DMSO, % at 10 µM. hit rate 0.19% among 360,000. AID 602162;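 active means fluorescence ratio to DMSO below 75%, the collection mean minus 3 SD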;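 further: signal is porphyrin accumulated inside mitochondria; 100% equals median channel fluorescence of DMSO control wells; lower ratio means ABCB6 inhibition with less porphyrin fluorescence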
STAT3 activator = increases IL-6 driven STAT3 reporter signal. U3A cells, IL-6 STAT3-luciferase reporter, luminescence; 100% = signal with IL-6 EC80 alone. hit rate 0.91% among 190,000. activation (% of control), % at 5.6 µM;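 active means activation above the screen-wide mean of compound activation plus 3 SD, cut at about 130% in these data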;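 further: 0% = background luminescence of wells with medium and substrate only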
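Test system: human U3A cells carrying STAT3-luciferase construct; control set: IL-6-only wells as 100% reference; timing: compound pre-incubation 1 h before IL-6, then 6 h stimulation at 37 °C; also added: IL-6 stimulus at 33 ng/mL final; evaluation: % activation versus median of IL-6-stimulated wells; detection: reporter luminescence signal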
AHR act = human AHR activation; AHR-responsive luciferase reporter cells, luminescence; activation, % at 5 µM; hit rate 2.5% among 320,000; in the data active means activation above about 47%;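 further: 0% = vehicle wells and 100% = reference agonist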
Target sequence (P35869 whole entry, looked up): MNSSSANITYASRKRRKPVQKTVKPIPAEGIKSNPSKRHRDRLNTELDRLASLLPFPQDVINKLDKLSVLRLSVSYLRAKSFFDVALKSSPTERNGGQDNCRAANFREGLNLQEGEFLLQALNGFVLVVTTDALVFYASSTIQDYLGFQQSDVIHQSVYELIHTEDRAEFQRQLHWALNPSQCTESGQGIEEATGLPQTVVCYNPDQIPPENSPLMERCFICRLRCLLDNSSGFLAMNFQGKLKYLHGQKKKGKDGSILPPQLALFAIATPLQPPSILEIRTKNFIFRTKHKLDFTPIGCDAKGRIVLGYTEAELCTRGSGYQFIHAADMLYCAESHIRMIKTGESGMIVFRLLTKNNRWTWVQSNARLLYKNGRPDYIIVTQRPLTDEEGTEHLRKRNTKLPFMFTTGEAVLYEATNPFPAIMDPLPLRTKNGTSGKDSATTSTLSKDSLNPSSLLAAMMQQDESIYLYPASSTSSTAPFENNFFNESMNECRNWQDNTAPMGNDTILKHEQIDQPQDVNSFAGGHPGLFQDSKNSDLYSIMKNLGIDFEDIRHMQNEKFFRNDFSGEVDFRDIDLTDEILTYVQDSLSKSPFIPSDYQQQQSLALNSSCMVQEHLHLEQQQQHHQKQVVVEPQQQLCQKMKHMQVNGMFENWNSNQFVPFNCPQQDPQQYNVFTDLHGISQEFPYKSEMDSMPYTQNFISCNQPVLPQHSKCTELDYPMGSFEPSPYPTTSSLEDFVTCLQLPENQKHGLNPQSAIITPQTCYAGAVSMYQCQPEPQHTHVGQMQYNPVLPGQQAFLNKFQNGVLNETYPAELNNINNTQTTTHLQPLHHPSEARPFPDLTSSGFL
GAA850 FXN act = frataxin GAA850 promoter activation; activation, % at 6 µM; HEK293 lucGAA850 FXN promoter luciferase reporter, 24 h; percent of 10 µM SAHA response; AID 540364; hit rate 0.56% among 360,000;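 active means activation above the average of all compounds screened plus 3 SD, cutoff fixed separately per campaign, cut at about 7.5% in these data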;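 further: 0% = DMSO wells and 100% = 10 µM SAHA wells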
* = called active by the depositor; x = no result shown. This is a sample that favours compounds with a hit; in the whole collection about 3.3% have one here.

SMILES | ABCB6 inh MLPCN | STAT3 activator | AHR act | GAA850 FXN act
Cc1ccc(-n2nc(C)cc2Nc2ncc(Cl)cc2Cl)cc1 | 99 | 135* | 44 | 5
O=C(C1Cc2ccccc2CN1S(=O)(=O)c1cccs1)N1CCCCCC1 (stereo not given) | 103 | 107 | 0 | 5
CCOC(=O)N1CCN(C(=O)c2cccn3c(=O)c4cc(Cl)ccc4nc23)CC1 | 107 | 102 | 91* | -1
COc1cc(OC)cc(C(=O)Nc2ccc(Cn3ccnc3)cc2)c1 | 95 | x | 36 | 4
COc1ccc(OC)c(Nc2cc(C)c3ccccc3n2)c1 | 97 | x | 49* | 0
COc1ccccc1NC(=O)c1ccc(NC(=O)CN2CCCC2)cc1 | 97 | 102 | 53* | 2
O=C(NCc1cccs1)c1cc(-c2ccccc2)nc2ccccc12 | 99 | 114 | 9 | 1
COc1ccc(C(=O)/C=C/c2ccccc2)c(O)c1 | 98 | 106 | 9 | 3
CC(=O)N[C@H](Cc1c[nH]c2ccccc12)C(=O)O | 100 | x | 0 | 0
C/C(=N\NC(=O)NC1CCCCC1)c1ccco1 | 88 | 104 | 5 | 3
c1ccc2c3c([nH]c2c1)-c1[nH]ncc1CC3 | 96 | 70 | 29 | -3
COc1ccccc1NC(=O)CSc1ccc(-c2cccs2)nn1 | 96 | 94 | 4 | 2
CN(C)c1nc(-c2cn(CCC#N)c3ccccc23)cs1 | 105 | x | 62* | 2
S=C(NCCCn1ccnc1)Nc1cccc(Cl)c1 | 89 | 97 | 49* | 1
COC(=O)c1ccc2c(=O)n(CCN3CCOCC3)c(SCC(=O)Nc3ccc(OC)cc3OC)nc2c1 | 98 | x | 0 | -1
O=C1COc2ccc(C(=O)/C=C/c3ccccc3)cc2N1 | 96 | 87 | -6 | 4
COc1ccccc1NC(=O)Nc1nc(CC(=O)Nc2cccc(F)c2)cs1 | 94 | x | 45 | 1
CCN(CC)CCCN(Cc1cc2cc3c(cc2[nH]c1=O)OCO3)C(=S)Nc1ccccc1 | 100 | 109 | 49* | -2
O=S1(=O)N=C(Nc2nc3c(s2)CCCC3)c2ccccc21 | 80 | 96 | 57* | 6
Cc1ccc(OCCC(=O)NNC(=O)c2ccc(Br)cc2)cc1 | 101 | x | 7 | 0
O=C(Nc1ccccc1)Nc1ccc(Br)c(Cl)c1 | 92 | 105 | 67* | -1
COC(=O)C1=C(NC(=O)c2ccc(C)c(C)c2)CCS1 | 101 | 134* | 18 | 3
Cc1nn(-c2ccccc2)c2c1C(c1c(C)[nH]c(C#N)c1C)C(C#N)=C(N)O2 (stereo not given) | 100 | 134* | 15 | 0
O=c1[nH]c2cc3c(cc2cc1CN(Cc1nnnn1CC1CCCO1)C1CCCCC1)OCO3 (stereo not given) | 95 | 107 | 56* | 1
O=C(NCCCN1CCCC1=O)C1CCN(S(=O)(=O)c2cccc(Cl)c2Cl)CC1 | 96 | x | 0 | 3
SMILES | ABCB6 inh MLPCN | STAT3 activator | AHR act | GAA850 FXN act
CC(C)(C)NC(=O)CN1C(=O)NC(c2ccccc2)(c2ccccc2)C1=O | 98 | x | 3 | -2
COc1ccc(N(CC(=O)N/N=C/c2cccs2)S(=O)(=O)c2ccccc2)cc1 | 101 | 94 | 64* | 1
CC(SC1=NCCS1)C(=O)Nc1nnc(-c2ccc(Cl)cc2)s1 (stereo not given) | 102 | 86 | 6 | 1
CCC(C)[C@H](NC(=O)[C@@H]1CSC2c3ccccc3C(=O)N21)C(=O)NCc1ccncc1 (stereo not given in full) | 95 | x | 3 | 0
CCCOc1ccccc1Cn1c(=O)oc2ccccc21 | 97 | x | 2 | 2
C[n+]1cn(/N=C/c2ccccc2)c2ccccc21 | 102 | 120 | 35 | 1
C/C(=N\NC(=O)c1cc(-c2ccc(Cl)s2)[nH]n1)c1ccncc1 | 99 | x | 50* | -1
O=C(NN1CCOCC1)c1cc(-c2ccc(Br)cc2)nc2ccccc12 | 106 | 102 | 58* | 0
Oc1ccc(/C=N/Nc2nc(-c3cccnc3)nc3ccccc23)c(O)c1 | 99 | x | 7 | -4
Cc1c(C(=O)Nc2nccs2)oc2ccccc12 | 95 | x | x | 5
CCOC(=O)N1CCN(C(=O)C(CC(C)C)NS(=O)(=O)c2ccc(C)cc2)CC1 (stereo not given) | 99 | x | 0 | -1
CC(C)(C)C(=O)Cn1c(=N)n(Cc2ccccc2)c2ccccc21 | 108 | 100 | 1 | 1
Cc1ccc(-n2c(SCC(=O)NCC3CCCO3)nc3n[nH]c(C)c3c2=N)cc1Cl (stereo not given) | 97 | 66 | 59* | -3
Cc1nc2c(Cl)cccc2[nH]1 | 94 | 133* | 2 | 0
COC(=O)c1cn(NC(=O)C2COc3ccccc3O2)c(=O)c2ccccc12 (stereo not given) | 94 | 106 | 2 | 3
CCn1c2ccccc2c2nc3ccccc3nc21 | 120 | 110 | 90* | 9.3*
O=C(N/N=C/c1cc(Br)cc(Cl)c1O)c1ccc2c(c1)OCO2 | 98 | x | 13 | -1
CCc1ccc2[nH]c(C(=O)Nc3ccc4c(c3)OCO4)cc2c1 | 100 | x | 72* | 2
COc1ccc(OCC(=O)NNc2c3ccccc3nc3ccccc23)cc1 | 97 | 95 | -18 | 1
Brc1ccc2c(c1)C(c1cccs1)=NNC(c1cccnc1)=N2 | 100 | 88 | 92* | -1
COc1cc2nc(N(C)C)nc(N)c2cc1OC | 102 | 112 | 65* | -4
O=C1c2cccc(Cl)c2C(=O)c2c1cccc2N1CCCC1 | 92 | 137* | 17 | 1
COc1ccc(NC(=O)c2cc3cc(C)ccc3n2C)c(OC)c1 | 98 | x | 59* | -1
COC(=O)N/N=C\c1ccccc1OC/C=C/c1ccccc1 | 97 | x | x | 6
O=[N+]([O-])c1ccc(/C=C/c2ccc3cccc([N+](=O)[O-])c3n2)cc1 | 99 | 87 | 106* | 2
SMILES | ABCB6 inh MLPCN | STAT3 activator | AHR act | GAA850 FXN act
COc1ccc(-n2sc3c(c2=S)-c2cc(OC)ccc2NC3(C)C)cc1 | 99 | 101 | 66* | 2
O=C(Nc1ccc2c(c1)OCO2)C(c1ccccc1)N1CCC2(CC1)OCCO2 (stereo not given) | 92 | 105 | 11 | 1
CCN1C[C@@H]2[C@@H]3C(=O)N(C)C(=O)[C@@H]3[C@](Cc3ccccc3)(C1=O)N2C(=O)c1ccc(C(C)(C)C)cc1 | 93 | x | x | 0
Cc1cc(Br)cc(/C=N/NC(=O)c2ccc3c(c2)OCO3)c1O | 93 | x | 62* | -2
COc1nnc(-c2ccc(N3CCCCC3)c(NC(C)=O)c2)c2ccccc12 | 104 | 95 | 78* | 2
COc1ccc(NC(=S)NNC(=O)c2ccccc2OC(F)F)cc1 | 97 | 98 | 118* | -4
COc1nc(-c2ccccc2)cc(-c2ccc(OC)c(OC)c2)n1 | 99 | 86 | 17 | 1
CCN(CC(=O)NCc1cccs1)C(=O)Cc1ccc(C)c(C)c1 | 95 | x | 7 | -1
Cc1cc(=O)[nH]c2c(C)c(N)ccc12 | 99 | 94 | 0 | -1
CC(=O)c1ccc(NC(=O)/C(=C\c2ccc(F)cc2)NC(=O)c2ccco2)cc1 | 74* | x | 0 | 0
O=C(CCS(=O)(=O)c1ccccc1)Nc1ccc(-c2nc3ccccc3s2)cc1 | 102 | 65 | 7 | 1
COc1cccc2c(N/N=C/c3ccc(O)c(O)c3)cc(C)nc12 | 90 | x | 10 | 5
Cc1ccc(-c2nc(C=Nc3ccccc3)c(O)o2)cc1 | 94 | 97 | 24 | 3
